Data reported in paper PMC6557269 (Journal of controlled release : official journal of the …, 2019).
Ends that are not written are not given here. * marks the point of attachment. DTPA = O=C(O)CN(CCN(CC(=O)O)CC(=O)O)CCN(CC(=O)O)CC(=O)*; PEG = 40 kDa poly(ethylene glycol)

Assays:
TIP1 protein = biological target: T1, TIP1 protein (Homo sapiens, UniProt O14907); assay: Surface plasmon resonance; format: binding; settings: SPR BIAcore 2000, TIP1 on CM5 chip, Supplementary figure 1
T1 sequence (O14907 1-124): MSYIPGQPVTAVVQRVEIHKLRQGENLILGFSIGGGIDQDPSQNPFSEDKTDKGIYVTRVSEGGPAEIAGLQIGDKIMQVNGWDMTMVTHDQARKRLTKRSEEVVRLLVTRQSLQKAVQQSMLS

D54 tumors = assay: NanoSPECT/CT imaging, heterotopic glioblastoma tumors; format: in vivo; settings: nude mice, 48 h post injection, tumor irradiated 3 x 3 Gy
A549 tumors = assay: NanoSPECT/CT imaging, heterotopic lung tumors; format: in vivo; settings: nude mice, 48 h post injection, tumor irradiated 3 x 3 Gy
OE33 tumors [1] = format: in vivo, nude mice
BxPC3 tumors = assay: NanoSPECT/CT imaging, heterotopic pancreatic tumors; format: in vivo; settings: nude mice, 48 h post injection, tumor irradiated 3 x 3 Gy
OE33 tumors [2] = assay: NanoSPECT/CT imaging, heterotopic esophageal tumors; format: in vivo, nude mice
HT3 tumors [3] = format: in vivo, nude mice
OE33 tumors [4] = assay: Autoradiography of tumor and muscle sections; format: in vivo, nude mice; settings: phosphor imager plate 16 h, after SPECT imaging
Summary of the method: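 After SPECT, tumors were sectioned at 200 micron, with leg muscle sections as control tissue. Sections were exposed to a phosphor imager plate for 16 h at −20 °C, and the plate was scanned to map microdistribution of the ¹¹¹In-labelled PEG-peptide.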

HT3 tumors [5] = assay: NanoSPECT/CT imaging, heterotopic cervical tumors; format: in vivo, nude mice
[6] = 96 h post injection, gamma counter, n=3 per group
[7] = nude mice, i.v. ~500 μCi, 48 h and 72 h post injection, n=3 per group
[8] = right hind limb tumor 3 x 3 Gy vs left sham tumor

| Substance | binding to immobilized TIP1 (sensogram comparison) (TIP1 protein) | tumor binding by SPECT/CT, irradiated D54 tumors, compared to PEG-control (D54 tumors) | tumor binding by SPECT/CT, irradiated A549 tumors, compared to PEG-control (A549 tumors) | tumor uptake in biodistribution vs control peptide, OE33 (OE33 tumors [1]; [6]) | presence in blood and liver, OE33 tumor-bearing mice (OE33 tumors [1]; mouse, in vivo) | tumor binding by SPECT/CT, irradiated BxPC3 tumors, compared to PEG-control (BxPC3 tumors) | tumor binding by SPECT, OE33 tumors (OE33 tumors [2]; [7]) | effect of irradiating the tumor on tumor binding, OE33 (OE33 tumors [2]; [8]) | tumor uptake in biodistribution vs control peptide, HT3 (HT3 tumors [3]; [6]) | presence in blood and liver, HT3 tumor-bearing mice (HT3 tumors [3]; mouse, in vivo) | microscopic distribution in OE33 tumor sections (OE33 tumors [4]) | uptake in leg muscle sections (control tissue) (OE33 tumors [4]) | tumor binding by SPECT, HT3 tumors (HT3 tumors [5]; [7]) | effect of irradiating the tumor on tumor binding, HT3 (HT3 tumors [5]; [8]) |
| --- | --- | --- | --- | --- | --- | --- | --- | --- | --- | --- | --- | --- | --- | --- |
| mPEG40K-carbonyl-Lys(CHX-A”-DTPA)-AEEAc-Lys(CHX-A”-DTPA)-AEEAc-Trp-Lys(CHX-A”-DTPA)-AEEAc-Gly-Ile-Arg-Leu-Arg-Gly-OH [PEG-HVGGSSV, mPEG40K-carbonyl-Lys(CHX-A”-DTPA)-AEEAc-Lys(CHX-A”-DTPA)-AEEAc-Trp-Lys(CHX-A”-DTPA)-AEEAc-Gly-Ile-Arg-Leu-Arg-Gly-OH trifluoroacetate Salt] | did not alter the binding affinity | – | – | – | – | – | – | – | – | – | – | – | – | – |
| HGVIGRV [scrambled peptide, reference compound] | did not show binding | – | – | – | – | – | – | – | – | – | – | – | – | – |
| ^111In-labeled PEG-DTPA-HVGGSSV: DTPA-PEG-HVGGSSV labeled with ^111Indium ({DTPA-PEG}-HVGGSSV; also: 111In chelated by DTPA) | – | enhanced binding | enhanced binding | significantly higher (p<0.001) | observed in the blood and liver | enhanced binding | bound | did not affect tumor binding | significantly higher (p<0.001) | observed in the blood and liver | even distribution | no peptide uptake | bound | did not affect tumor binding |
